Source: ChEMBL document CHEMBL3112563, “The benzimidazole based drugs show good activity against T. gondii but poor activity against its proposed enoyl reductase enzyme target” (Bioorg Med Chem Lett, 2014)
pIC50: −log10 of the molar value. Values after ≈ are worked out from the molar mass of the structure shown. Active and inactive are the calls of the source. No cut-off for these calls is given here.

Tests used:
Toxoplasma gondii [1] = test: Antiparasitic activity against tachyzoite stage of Toxoplasma gondii RH infected in HFF assessed as inhibition of parasite growth after 72 hrs by yellow fluorescence reporter gene assay; format: functional
Procedure, shortened: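 HFF infected with 3200 RH-YFP tachyzoites (type 1, stably transfected with yellow fluorescence gene) and treated with compound at the indicated concentrations. Relative YFP fluorescence read after 72 h at excitation/emission 510/540 nm. Controls: pyrimethamine/sulfadiazine (positive), 0.1% DMSO (negative).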

HFF = test: Cytotoxicity against HFF assessed as cell viability at 10 uM after 72 hrs by WST-1 assay; format: cell-based; settings: human
Procedure, shortened: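 Host HFF incubated with compound at 10 µM for 72 h. Viability read by WST-1 staining. DMSO at several concentrations in the culture medium gave a standard toxicity curve.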

Toxoplasma gondii [2] = test: Antiparasitic activity against tachyzoite stage of Toxoplasma gondii PRU infected in HFF assessed as inhibition of parasite growth at 10 uM after 72 hrs by yellow fluorescence reporter gene assay; format: functional
PC-3 = test: Cytotoxicity against human PC3 cells at 10 uM after 96 hrs by luciferase reporter gene assay; format: cell-based; settings: pc-3, 96 h
Procedure, shortened: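 Confluent luciferase-expressing PC3-Luc cells in phenol red-free DMEM (10% FCS, 1% L-glutamine, 1% penicillin-streptomycin) given compound at 10 nM–10 µM. D-luciferin potassium salt added at 150 µg/ml at 48 and 96 h, then bioluminescence imaged for 1 min. Cytotoxicity taken as loss of signal. Controls: 1% Triton X (positive) and vehicle.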

[3] = target: T1, Enoyl-acyl carrier reductase (Toxoplasma gondii, UniProt Q6UCJ9); test: Inhibition of Toxoplasma gondii enoyl-ACP reductase-NADH complex
T1 sequence (Q6UCJ9 whole entry): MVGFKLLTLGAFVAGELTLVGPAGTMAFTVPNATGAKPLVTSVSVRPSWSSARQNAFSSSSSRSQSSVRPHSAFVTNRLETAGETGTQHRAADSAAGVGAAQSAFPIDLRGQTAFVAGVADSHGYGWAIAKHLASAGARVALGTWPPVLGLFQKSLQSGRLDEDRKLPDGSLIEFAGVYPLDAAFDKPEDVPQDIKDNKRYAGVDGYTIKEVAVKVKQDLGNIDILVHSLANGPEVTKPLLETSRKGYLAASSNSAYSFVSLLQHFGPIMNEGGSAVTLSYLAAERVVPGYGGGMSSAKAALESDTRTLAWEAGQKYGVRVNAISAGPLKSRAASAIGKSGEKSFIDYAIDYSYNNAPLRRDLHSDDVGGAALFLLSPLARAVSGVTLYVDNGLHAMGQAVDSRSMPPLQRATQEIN

| Structure (SMILES) | MIC50 (Toxoplasma gondii [1]) [µM] | Activity (HFF) | inhibition (Toxoplasma gondii [2]) | Activity (PC-3) | pIC50 [3] |
| --- | --- | --- | --- | --- | --- |
| Cc1cc2ncn(Cc3ccc(Cl)c(Cl)c3)c2cc1C | 2.5 (≈ 0.763 µg/mL) | Non-toxic | Active | Non-toxic | < 6.00 |
| Cc1ccc(Cn2cnc3cc(C)c(C)cc32)cc1 | > 10 | Non-toxic | Active | Non-toxic | < 6.00 |
| Cc1cc2ncn(Cc3ccc(Cl)cc3)c2cc1C | 4 (≈ 1.08 µg/mL) | Non-toxic | – | Non-toxic | < 6.00 |
